In brackets after ≈: the same amount, converted by molar mass.

These results are taken from ChEMBL document CHEMBL1157529, “Lantadenes and their esters as potential antitumor agents” (J Nat Prod, 2008).

A short description of assay [1]: Inhibition of DMBA-induced/TPA-promoted carcinogenesis in Swiss albino mouse squamous cells assessed as incidence of skin papillomas administered orally 1 week before DMBA administration and continued for 20 weeks relative to DMPA/TPA treated control. The assay is classed as functional. In outline: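 Female Swiss albino mice (LACCA, 6 weeks, 18-22 g), backs depilated. DMBA 100 nmol in 100 µL acetone applied topically for 2 weeks, then TPA 1.7 nmol in 100 µL acetone twice weekly for 18 weeks. Compounds given orally in water/carboxymethyl cellulose, starting 1 week before DMBA, for 20 weeks. n = 10 per group. Papilloma incidence, body weight and survival recorded.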

Assay [2] in a line: Cytotoxicity against human colon 502713 cells after 48 hrs by MTT assay. The assay is classed as functional, cell-based. Particulars: Homo sapiens, 502713, 48 h. In outline: (§1)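 HL-60, HeLa, colon 502713 and A-549 cells grown in RPMI with 10% FBS, streptomycin and penicillin at 37 °C, 5% CO2. Cells (2 × […]/0.1 mL well) exposed 48 h to serial compound dilutions. MTT added for the final 4 h at 37 °C. Formazan extracted in DMSO and read at 540 nm. Mean and standard deviation of triplicate assays.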

The subject of assay [3] is HeLa. The experiment in a line: Cytotoxicity against human HeLa cells after 48 hrs by MTT assay. The assay is classed as functional, cell-based. A digest of the protocol: as §1
Background: Tetrazolium assays rely on reduction of a dye to a coloured formazan, in cell work by metabolically active cells.

Assay [4] deals with HL-60. The experiment in a line: Cytotoxicity against human HL60 cells after 48 hrs by MTT assay. It is filed as functional, cell-based. As to conditions: HL-60, 48 h. In outline: as §1
Assay [5] concerns A549. The experiment in a line: Cytotoxicity against human A549 cells after 48 hrs by MTT assay. The assay is classed as functional, cell-based. As to conditions: A549, 48 h. In outline:
as §1

The nature of assay [6]: Inhibition of DMBA-induced/TPA-promoted carcinogenesis in Swiss albino mouse squamous cells assessed as survival rate administered orally 1 week before DMBA administration and continued for 20 weeks relative to DMPA/TPA treated control. It is filed as functional. A digest of the protocol: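 Female Swiss albino mice (LACCA, 6 weeks, 18-22 g), depilated back; DMBA 100 nmol/100 µL acetone topically for 2 weeks, then TPA 1.7 nmol/100 µL acetone twice weekly for 18 weeks. Compounds given orally as suspension in water/carboxymethyl cellulose from 1 week before DMBA for 20 weeks, n = 10/group. Number of surviving animals recorded at 20 weeks.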

The term IC50 denotes the concentration that gives 50% inhibition. A low value points to higher potency. For `CCCC(=O)O[C@@H]1CC(C)(C)C[C@H]2C3=CC[C@@H]4[C@@]5(C)CCC(=O)C(C)(C)[C@@H]5CC[C@@]4(C)[C@]3(C)CC[C@@]12C(=O)O`, in assay [1], the “inhibition (INH)” value amounted to 17.2%. Further, the half-inhibitory concentration (IC50) in assay [2] came to 25.2 µg/mL (≈ 46.6 µM); in assay [3] it was 22.8 µg/mL (≈ 42.2 µM); in assay [4], 21.6 µg/mL (≈ 39.9 µM); in assay [5], 27.1 µg/mL (≈ 50.1 µM).

`COC(=O)[C@@]12CC[C@]3(C)C(=CC[C@@H]4[C@@]5(C)CCC(=O)C(C)(C)[C@@H]5CC[C@]43C)[C@@H]1CC(C)(C)C[C@H]2OC(=O)C(C)C`: the IC50 came to 38.1 µg/mL (≈ 68.7 µM) in assay [2], 41.1 µg/mL (≈ 74.1 µM) in assay [3], 39.5 µg/mL (≈ 71.2 µM) in assay [4] and 42.2 µg/mL (≈ 76.1 µM) in assay [5].

Consider `CCCC(=O)O[C@@H]1CC(C)(C)C[C@H]2C3=CC[C@@H]4[C@@]5(C)CCC(=O)C(C)(C)[C@@H]5CC[C@@]4(C)[C@]3(C)CC[C@@]12C(=O)OC`, for which the survival rate in assay [6] was 80%. Besides, the “inhibition (INH)” value in assay [1] stood at 12.4%. Further, the IC50 in assay [2] came out at 21.1 µg/mL (≈ 38 µM); in assay [3], 20.1 µg/mL (≈ 36.2 µM); in assay [4] it was 19.3 µg/mL (≈ 34.8 µM); in assay [5], 22.4 µg/mL (≈ 40.4 µM).

As for `COC(=O)[C@@]12CC[C@]3(C)C(=CC[C@@H]4[C@@]5(C)CCC(=O)C(C)(C)[C@@H]5CC[C@]43C)[C@@H]1CC(C)(C)C[C@H]2OC(C)=O`, the 50% inhibitory concentration (IC50) in assay [2] was 34.6 µg/mL (≈ 65.7 µM); in assay [3], 36.2 µg/mL (≈ 68.7 µM); in assay [4] it was 37.3 µg/mL (≈ 70.8 µM); in assay [5], 36.8 µg/mL (≈ 69.9 µM).

On to `CCC(=O)O[C@@H]1CC(C)(C)C[C@H]2C3=CC[C@@H]4[C@@]5(C)CCC(=O)C(C)(C)[C@@H]5CC[C@@]4(C)[C@]3(C)CC[C@@]12C(=O)O`, for which the survival rate in assay [6] is recorded as 80%. Moreover, the “inhibition (INH)” value in assay [1] stood at 19.6%. Moreover, the 50% inhibitory concentration (IC50) in assay [2] came out at 25.4 µg/mL (≈ 48.2 µM); in assay [3], 28.6 µg/mL (≈ 54.3 µM); in assay [4], 26.4 µg/mL (≈ 50.1 µM); in assay [5] it was 29.6 µg/mL (≈ 56.2 µM).

For the compound `CC(=O)O[C@@H]1CC(C)(C)C[C@H]2C3=CC[C@@H]4[C@@]5(C)CCC(=O)C(C)(C)[C@@H]5CC[C@@]4(C)[C@]3(C)CC[C@@]12C(=O)O`, the IC50 in assay [2] worked out at 34.4 µg/mL (≈ 67.1 µM); in assay [3], 37.3 µg/mL (≈ 72.7 µM); in assay [4], 38.5 µg/mL (≈ 75.1 µM); in assay [5], 36.8 µg/mL (≈ 71.8 µM).

As for `COC(=O)[C@@]12CC[C@]3(C)C(=CC[C@@H]4[C@@]5(C)CCC(=O)C(C)(C)[C@@H]5CC[C@]43C)[C@@H]1CC(C)(C)C[C@H]2O`, the IC50 is 72.4 µg/mL (≈ 149 µM) in assay [2], over 100 µg/mL in assay [3], 70.6 µg/mL (≈ 146 µM) in assay [4] and 84.2 µg/mL (≈ 174 µM) in assay [5].

In the case of `CC1(C)C[C@@H](O)[C@]2(C(=O)O)CC[C@]3(C)C(=CC[C@@H]4[C@@]5(C)CCC(=O)C(C)(C)[C@@H]5CC[C@]43C)[C@@H]2C1`, the IC50 in assay [2] was over 100 µg/mL; in assay [3] it was over 100 µg/mL; in assay [4], under 100 µg/mL; in assay [5], over 100 µg/mL.

Turning to `CC1(C)C[C@@H](OC(=O)c2ccccc2)[C@]2(C(=O)O)CC[C@]3(C)C(=CC[C@@H]4[C@@]5(C)CCC(=O)C(C)(C)[C@@H]5CC[C@]43C)[C@@H]2C1`, the IC50 is 51.2 µg/mL (≈ 89.1 µM) in assay [2], 46.3 µg/mL (≈ 80.5 µM) in assay [3], 50.8 µg/mL (≈ 88.4 µM) in assay [4] and over 100 µg/mL in assay [5].

As for `COC(=O)[C@@]12CC[C@]3(C)C(=CC[C@@H]4[C@@]5(C)CCC(=O)C(C)(C)[C@@H]5CC[C@]43C)[C@@H]1CC(C)(C)C[C@H]2OC(=O)c1ccccc1`, the concentration for half-maximal inhibition (IC50) is over 100 µg/mL in assay [2], 50.7 µg/mL (≈ 86.1 µM) in assay [3], 48 µg/mL (≈ 81.5 µM) in assay [4] and over 100 µg/mL in assay [5].

For the compound `CCC(=O)O[C@@H]1CC(C)(C)C[C@H]2C3=CC[C@@H]4[C@@]5(C)CCC(=O)C(C)(C)[C@@H]5CC[C@@]4(C)[C@]3(C)CC[C@@]12C(=O)OC`, in assay [6], the survival rate turned out to be 80%. Also, the “inhibition (INH)” value in assay [1] stood at 17.9%. Further, the IC50 in assay [2] was 22.4 µg/mL (≈ 41.4 µM); in assay [3], 26.4 µg/mL (≈ 48.8 µM); in assay [4] it was 24.2 µg/mL (≈ 44.7 µM); in assay [5] it was 28.4 µg/mL (≈ 52.5 µM).

As for `CC(C)C(=O)O[C@@H]1CC(C)(C)C[C@H]2C3=CC[C@@H]4[C@@]5(C)CCC(=O)C(C)(C)[C@@H]5CC[C@@]4(C)[C@]3(C)CC[C@@]12C(=O)O`, the survival rate in assay [6] came to 80%. Also, the IC50 in assay [2] is 37.6 µg/mL (≈ 69.5 µM); in assay [3], 43.6 µg/mL (≈ 80.6 µM); in assay [4] it was 41.2 µg/mL (≈ 76.2 µM); in assay [5], 44.2 µg/mL (≈ 81.7 µM).

In the case of `C/C=C(/C)C(=O)O[C@@H]1CC(C)(C)C[C@H]2C3=CC[C@@H]4[C@@]5(C)CCC(=O)C(C)(C)[C@@H]5CC[C@@]4(C)[C@]3(C)CC[C@@]12C(=O)O` [LANTADENE A], in assay [1], the “inhibition (INH)” value amounted to 18.1%. In addition, the IC50 amounted to 21.3 µg/mL (≈ 38.5 µM) in assay [2], 23.3 µg/mL (≈ 42.1 µM) in assay [3], 19.8 µg/mL (≈ 35.8 µM) in assay [4] and 21.8 µg/mL (≈ 39.4 µM) in assay [5].

With `CC(=O)O[C@H]1C(=O)[C@@]2(C)[C@H]([C@H](OC(=O)c3ccccc3)[C@]3(O)C[C@H](OC(=O)[C@H](O)[C@@H](NC(=O)c4ccccc4)c4ccccc4)C(C)=C1C3(C)C)[C@]1(OC(C)=O)CO[C@@H]1C[C@@H]2O` [PACLITAXEL], the IC50 is under 2 µg/mL in assay [2], over 3 µg/mL in assay [3], under 2 µg/mL in assay [4] and under 2 µg/mL in assay [5].
